In ChEMBL document CHEMBL5653631, “A Potent and Selective ULK1 Inhibitor Suppresses Autophagy and Sensitizes Cancer Cells to Nutrient Stress” (iScience, 2018):

What was measured:
[1] = target: Serine/threonine-protein kinase N2 (Homo sapiens) (UniProt Q16513); test: Inhibition of human recombinant PKN2 at 40 nM in presence of ATP by radiometric assay relative to control
[2] = target: Bone morphogenetic protein receptor type-1B (Homo sapiens) (UniProt O00238); test: Inhibition of human recombinant BMPR1B at 40 nM related to control ULK1
How it was run: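 Radiometric activity assays in a panel of 327 human recombinant kinases, each run in duplicate at one inhibitor concentration. Activity remaining is expressed as percent of vehicle control, and percent inhibition is calculated as 100% minus percent activity remaining.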

[3] = target: T1, Serine/threonine-protein kinase TAO1 (Homo sapiens) (UniProt Q7L7X3); test: Inhibition of human recombinant TAO1 at 40 nM related to control ULK1
T1 sequence (whole entry): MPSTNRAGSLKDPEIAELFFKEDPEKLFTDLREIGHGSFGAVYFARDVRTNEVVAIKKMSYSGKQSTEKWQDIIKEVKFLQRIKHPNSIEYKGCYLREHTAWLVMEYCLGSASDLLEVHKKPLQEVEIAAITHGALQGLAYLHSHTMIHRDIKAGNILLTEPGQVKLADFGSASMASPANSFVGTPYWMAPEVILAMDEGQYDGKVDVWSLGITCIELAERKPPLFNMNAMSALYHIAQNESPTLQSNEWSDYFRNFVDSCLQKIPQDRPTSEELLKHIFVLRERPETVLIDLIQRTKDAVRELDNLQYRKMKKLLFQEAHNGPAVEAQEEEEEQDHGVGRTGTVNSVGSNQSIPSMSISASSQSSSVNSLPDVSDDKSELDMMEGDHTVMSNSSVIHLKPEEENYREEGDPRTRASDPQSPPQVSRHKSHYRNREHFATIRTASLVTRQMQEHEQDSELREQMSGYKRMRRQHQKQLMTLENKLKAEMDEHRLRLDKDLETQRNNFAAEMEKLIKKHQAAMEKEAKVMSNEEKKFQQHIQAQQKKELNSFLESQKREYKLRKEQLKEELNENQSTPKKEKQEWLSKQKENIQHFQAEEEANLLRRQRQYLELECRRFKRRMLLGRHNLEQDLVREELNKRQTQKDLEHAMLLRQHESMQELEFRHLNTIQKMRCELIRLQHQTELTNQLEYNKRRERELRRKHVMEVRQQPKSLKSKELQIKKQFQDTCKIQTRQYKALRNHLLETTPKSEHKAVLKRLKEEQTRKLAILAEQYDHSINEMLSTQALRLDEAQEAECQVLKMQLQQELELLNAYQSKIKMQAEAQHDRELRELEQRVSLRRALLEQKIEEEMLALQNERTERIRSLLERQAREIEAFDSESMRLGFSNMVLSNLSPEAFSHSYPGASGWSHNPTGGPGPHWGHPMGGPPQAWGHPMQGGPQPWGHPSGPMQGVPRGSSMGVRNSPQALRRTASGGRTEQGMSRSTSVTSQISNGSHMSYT

[4] = target: G protein-coupled receptor kinase 5 (Homo sapiens) (UniProt P34947); test: Inhibition of human recombinant GPRK5 at 40 nM related to control ULK1
[5] = target: Tyrosine-protein kinase SYK (Homo sapiens) (UniProt P43405); test: Inhibition of human recombinant SYK at 15 nM related to control ULK1
[6] = target: T2, Serine/threonine-protein kinase NLK (Homo sapiens) (UniProt Q9UBE8); test: Inhibition of human recombinant NLK at 15 nM related to control ULK1
T2 sequence (whole entry): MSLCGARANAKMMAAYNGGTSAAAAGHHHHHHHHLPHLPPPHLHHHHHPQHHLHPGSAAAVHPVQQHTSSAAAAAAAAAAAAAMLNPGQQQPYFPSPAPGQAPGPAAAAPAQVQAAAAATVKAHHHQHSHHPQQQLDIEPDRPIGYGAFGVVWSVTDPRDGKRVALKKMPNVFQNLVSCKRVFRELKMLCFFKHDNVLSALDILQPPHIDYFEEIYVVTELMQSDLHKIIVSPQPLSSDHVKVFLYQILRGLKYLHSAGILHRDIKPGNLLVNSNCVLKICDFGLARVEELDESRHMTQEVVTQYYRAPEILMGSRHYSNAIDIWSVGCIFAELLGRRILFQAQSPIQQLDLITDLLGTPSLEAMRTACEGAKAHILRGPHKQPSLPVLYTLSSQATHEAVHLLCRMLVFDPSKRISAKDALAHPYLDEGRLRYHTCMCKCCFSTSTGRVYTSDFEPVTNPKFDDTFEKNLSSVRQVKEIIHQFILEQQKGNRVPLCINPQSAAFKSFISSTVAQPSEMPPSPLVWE

[7] = target: BDNF/NT-3 growth factors receptor (Homo sapiens) (UniProt Q16620); test: Inhibition of human recombinant TRKB at 15 nM related to control ULK1
[8] = target: TGF-beta receptor type-2 (Homo sapiens) (UniProt P37173); test: Inhibition of human recombinant TGFbR2 at 15 nM related to control ULK1
[9] = target: SRSF protein kinase 1 (Homo sapiens) (UniProt Q96SB4); test: Inhibition of human recombinant SRPK1 at 15 nM in presence of ATP by radiometric assay relative to control
[10] = target: T3, Activin receptor type-1 (Homo sapiens) (UniProt Q04771); test: Inhibition of human recombinant ALK2 at 15 nM related to control ULK1
T3 sequence (whole entry): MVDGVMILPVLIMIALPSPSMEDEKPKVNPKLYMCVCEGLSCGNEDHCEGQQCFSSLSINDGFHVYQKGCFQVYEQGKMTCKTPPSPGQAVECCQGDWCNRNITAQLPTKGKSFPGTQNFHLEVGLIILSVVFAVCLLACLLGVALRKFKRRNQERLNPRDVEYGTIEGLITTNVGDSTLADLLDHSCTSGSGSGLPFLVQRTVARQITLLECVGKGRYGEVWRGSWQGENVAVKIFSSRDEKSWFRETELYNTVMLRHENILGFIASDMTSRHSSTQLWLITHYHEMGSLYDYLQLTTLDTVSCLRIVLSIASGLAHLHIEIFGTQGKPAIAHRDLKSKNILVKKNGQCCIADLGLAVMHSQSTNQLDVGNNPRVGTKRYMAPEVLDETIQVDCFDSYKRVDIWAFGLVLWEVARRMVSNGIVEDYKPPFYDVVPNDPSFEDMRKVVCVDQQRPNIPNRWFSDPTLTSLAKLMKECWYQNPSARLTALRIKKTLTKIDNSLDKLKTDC
How it was run: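 Panel of 327 recombinant human kinases, each assayed in vitro by radiometric activity assay in duplicate at a single inhibitor concentration per compound, chosen with reference to its ULK1 inhibition. Activity remaining was expressed as percent of vehicle control, and percent inhibition was calculated as 100 minus percent activity remaining.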

[11] = target: PAS domain-containing serine/threonine-protein kinase (Homo sapiens) (UniProt Q96RG2); test: Inhibition of human recombinant PASK at 500 nM related to control ULK1
Sequence of PAS domain-containing serine/threonine-protein kinase (Homo sapiens) (Q96RG2 whole entry, the tested form may be a part): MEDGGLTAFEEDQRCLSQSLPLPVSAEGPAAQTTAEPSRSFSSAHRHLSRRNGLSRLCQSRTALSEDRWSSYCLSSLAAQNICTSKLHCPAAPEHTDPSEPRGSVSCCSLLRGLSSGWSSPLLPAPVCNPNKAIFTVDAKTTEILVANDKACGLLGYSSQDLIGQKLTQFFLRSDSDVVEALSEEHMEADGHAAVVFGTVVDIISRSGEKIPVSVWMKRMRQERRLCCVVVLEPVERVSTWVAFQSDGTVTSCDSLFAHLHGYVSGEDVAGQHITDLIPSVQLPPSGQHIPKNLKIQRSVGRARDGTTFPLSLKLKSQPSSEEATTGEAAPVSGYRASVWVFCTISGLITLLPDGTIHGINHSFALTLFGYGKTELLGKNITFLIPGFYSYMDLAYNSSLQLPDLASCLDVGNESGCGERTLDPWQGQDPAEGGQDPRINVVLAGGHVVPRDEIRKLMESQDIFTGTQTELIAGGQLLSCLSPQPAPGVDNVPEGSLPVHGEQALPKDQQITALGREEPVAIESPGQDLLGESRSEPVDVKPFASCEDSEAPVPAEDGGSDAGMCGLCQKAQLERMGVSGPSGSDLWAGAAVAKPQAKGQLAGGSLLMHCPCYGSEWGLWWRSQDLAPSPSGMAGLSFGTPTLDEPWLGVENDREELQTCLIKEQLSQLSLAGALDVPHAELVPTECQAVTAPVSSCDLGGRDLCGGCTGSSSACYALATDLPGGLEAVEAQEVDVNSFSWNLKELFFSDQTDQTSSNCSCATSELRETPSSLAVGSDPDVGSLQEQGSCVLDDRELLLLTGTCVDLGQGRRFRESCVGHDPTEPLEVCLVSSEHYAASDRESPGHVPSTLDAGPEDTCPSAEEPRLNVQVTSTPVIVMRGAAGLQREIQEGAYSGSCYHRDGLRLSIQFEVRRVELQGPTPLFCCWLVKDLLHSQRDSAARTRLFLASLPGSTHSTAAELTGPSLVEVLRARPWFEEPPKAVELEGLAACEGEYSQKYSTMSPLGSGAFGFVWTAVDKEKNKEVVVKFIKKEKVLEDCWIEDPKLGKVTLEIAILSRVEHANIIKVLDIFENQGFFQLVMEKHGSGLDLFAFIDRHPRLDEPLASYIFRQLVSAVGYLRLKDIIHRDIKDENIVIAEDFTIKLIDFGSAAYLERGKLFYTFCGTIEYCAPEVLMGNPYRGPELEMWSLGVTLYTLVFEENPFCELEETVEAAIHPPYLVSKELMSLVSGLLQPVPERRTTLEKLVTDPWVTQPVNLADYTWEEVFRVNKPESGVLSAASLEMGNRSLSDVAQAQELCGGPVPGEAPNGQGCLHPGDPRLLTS

Sequence of BDNF/NT-3 growth factors receptor (Homo sapiens) (Q16620 32-822 limits assumed): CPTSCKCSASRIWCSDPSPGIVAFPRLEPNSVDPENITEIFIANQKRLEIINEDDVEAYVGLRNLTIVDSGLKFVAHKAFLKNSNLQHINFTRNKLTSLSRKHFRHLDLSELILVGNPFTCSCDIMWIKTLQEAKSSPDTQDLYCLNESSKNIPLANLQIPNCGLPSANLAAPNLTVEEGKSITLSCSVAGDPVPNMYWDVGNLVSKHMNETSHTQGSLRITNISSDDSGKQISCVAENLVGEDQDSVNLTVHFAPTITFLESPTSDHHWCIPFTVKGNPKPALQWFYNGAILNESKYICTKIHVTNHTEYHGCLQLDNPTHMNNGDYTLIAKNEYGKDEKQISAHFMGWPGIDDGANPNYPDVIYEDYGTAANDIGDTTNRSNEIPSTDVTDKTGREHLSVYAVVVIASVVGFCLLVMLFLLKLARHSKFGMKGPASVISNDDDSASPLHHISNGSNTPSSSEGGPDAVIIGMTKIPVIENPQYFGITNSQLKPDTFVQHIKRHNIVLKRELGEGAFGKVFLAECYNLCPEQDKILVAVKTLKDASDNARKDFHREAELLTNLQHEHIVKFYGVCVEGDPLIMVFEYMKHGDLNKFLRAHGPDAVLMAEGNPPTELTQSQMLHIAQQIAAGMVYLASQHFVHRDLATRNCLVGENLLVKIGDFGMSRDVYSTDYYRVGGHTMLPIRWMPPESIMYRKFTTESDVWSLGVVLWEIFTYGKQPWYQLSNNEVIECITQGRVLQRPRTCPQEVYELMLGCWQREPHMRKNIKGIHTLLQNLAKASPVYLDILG
Sequence of SRSF protein kinase 1 (Homo sapiens) (Q96SB4 whole entry): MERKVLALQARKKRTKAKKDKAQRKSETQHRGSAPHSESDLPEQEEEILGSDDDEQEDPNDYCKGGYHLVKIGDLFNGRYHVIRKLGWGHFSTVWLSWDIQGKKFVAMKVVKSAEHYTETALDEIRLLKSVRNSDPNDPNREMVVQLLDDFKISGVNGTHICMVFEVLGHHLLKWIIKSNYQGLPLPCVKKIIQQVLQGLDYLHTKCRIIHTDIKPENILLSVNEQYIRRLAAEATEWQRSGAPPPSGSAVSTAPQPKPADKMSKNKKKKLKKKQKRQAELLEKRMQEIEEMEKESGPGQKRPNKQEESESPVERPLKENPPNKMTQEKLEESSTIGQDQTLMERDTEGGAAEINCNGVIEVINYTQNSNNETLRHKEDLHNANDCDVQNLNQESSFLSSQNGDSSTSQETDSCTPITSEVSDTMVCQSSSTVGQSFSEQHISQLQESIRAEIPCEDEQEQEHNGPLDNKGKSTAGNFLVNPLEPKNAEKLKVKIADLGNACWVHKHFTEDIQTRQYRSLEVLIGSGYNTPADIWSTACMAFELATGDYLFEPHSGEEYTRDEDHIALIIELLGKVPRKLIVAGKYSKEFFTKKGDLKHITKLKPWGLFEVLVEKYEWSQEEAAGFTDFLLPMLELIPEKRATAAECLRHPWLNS
Sequence of TGF-beta receptor type-2 (Homo sapiens) (P37173 whole entry): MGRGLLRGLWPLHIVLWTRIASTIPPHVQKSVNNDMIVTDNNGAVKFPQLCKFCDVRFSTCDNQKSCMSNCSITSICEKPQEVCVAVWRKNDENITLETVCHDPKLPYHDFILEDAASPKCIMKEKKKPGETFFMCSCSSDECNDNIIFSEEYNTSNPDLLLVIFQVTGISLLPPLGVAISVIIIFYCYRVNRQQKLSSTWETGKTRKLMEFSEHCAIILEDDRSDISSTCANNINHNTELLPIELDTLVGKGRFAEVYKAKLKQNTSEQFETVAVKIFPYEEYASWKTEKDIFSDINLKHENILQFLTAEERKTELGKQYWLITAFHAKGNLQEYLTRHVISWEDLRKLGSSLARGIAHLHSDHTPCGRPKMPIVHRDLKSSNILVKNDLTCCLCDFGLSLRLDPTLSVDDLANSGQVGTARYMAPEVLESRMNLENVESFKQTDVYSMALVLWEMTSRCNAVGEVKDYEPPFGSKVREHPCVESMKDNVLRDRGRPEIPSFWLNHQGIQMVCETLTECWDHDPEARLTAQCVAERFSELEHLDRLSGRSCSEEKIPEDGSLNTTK
Sequence of Serine/threonine-protein kinase N2 (Homo sapiens) (Q16513 whole entry, looked up): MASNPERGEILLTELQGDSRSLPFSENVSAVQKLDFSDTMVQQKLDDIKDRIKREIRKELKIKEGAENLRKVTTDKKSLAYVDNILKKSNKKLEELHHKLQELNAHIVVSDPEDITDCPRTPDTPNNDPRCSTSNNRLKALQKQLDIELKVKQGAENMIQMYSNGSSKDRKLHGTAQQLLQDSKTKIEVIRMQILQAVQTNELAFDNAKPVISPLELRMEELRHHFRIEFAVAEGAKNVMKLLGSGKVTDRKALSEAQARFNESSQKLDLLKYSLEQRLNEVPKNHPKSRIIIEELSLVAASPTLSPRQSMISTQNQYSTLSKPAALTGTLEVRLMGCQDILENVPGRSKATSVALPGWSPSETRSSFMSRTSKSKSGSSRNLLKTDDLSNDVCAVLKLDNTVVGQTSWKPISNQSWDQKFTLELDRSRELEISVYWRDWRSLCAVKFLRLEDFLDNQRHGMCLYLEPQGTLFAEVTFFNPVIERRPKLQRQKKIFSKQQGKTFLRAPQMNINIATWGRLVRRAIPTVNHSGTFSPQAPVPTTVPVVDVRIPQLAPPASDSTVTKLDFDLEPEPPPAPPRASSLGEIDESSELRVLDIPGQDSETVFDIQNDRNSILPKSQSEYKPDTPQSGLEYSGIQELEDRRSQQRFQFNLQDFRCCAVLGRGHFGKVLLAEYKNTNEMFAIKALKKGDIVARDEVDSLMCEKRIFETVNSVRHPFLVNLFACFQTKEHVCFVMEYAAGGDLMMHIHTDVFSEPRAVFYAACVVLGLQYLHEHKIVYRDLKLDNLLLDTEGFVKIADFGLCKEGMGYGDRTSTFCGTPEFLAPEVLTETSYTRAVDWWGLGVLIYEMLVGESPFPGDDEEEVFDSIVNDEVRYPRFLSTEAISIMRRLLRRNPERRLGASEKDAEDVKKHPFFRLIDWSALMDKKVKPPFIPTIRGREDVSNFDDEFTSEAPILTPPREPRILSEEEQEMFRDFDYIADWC
Sequence of Bone morphogenetic protein receptor type-1B (Homo sapiens) (O00238 whole entry): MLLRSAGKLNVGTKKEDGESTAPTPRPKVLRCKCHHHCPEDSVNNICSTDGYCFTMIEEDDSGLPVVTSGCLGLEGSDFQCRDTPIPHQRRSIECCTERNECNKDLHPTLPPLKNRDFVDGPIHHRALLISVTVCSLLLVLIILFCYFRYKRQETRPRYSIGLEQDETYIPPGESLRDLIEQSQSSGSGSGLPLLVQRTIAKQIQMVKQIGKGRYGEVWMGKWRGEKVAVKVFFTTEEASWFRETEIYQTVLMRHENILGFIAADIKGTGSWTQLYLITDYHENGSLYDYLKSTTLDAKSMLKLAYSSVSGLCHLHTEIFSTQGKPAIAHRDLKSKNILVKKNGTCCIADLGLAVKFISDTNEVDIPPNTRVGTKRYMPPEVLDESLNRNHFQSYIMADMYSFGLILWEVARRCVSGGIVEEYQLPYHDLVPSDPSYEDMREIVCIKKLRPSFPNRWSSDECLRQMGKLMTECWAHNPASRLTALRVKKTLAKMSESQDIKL

Q: For O=C(N[C@@H](C1CC1)C(F)(F)F)c1cc(-c2cnn3cc(-c4ccc(F)cc4)cnc23)cs1, which inhibition [1] is on record?
A: 0%

Q: What about the fold change (FC) [2] of the same compound?
A: 0

Q: And the fold change (FC) [3]?
A: 0

Q: What about the fold change (FC) [4] of the same compound?
A: 0.01

Q: For CC(C)[C@H](NC(=O)c1cc(-c2cnn3cc(-c4ccc(OCCN5CCCCC5)cc4)cnc23)cs1)C(F)(F)F, which fold change (FC) [5] is on record?
A: 0

Q: What about the fold change (FC) [6] of the same compound?
A: 0.1

Q: And the fold change (FC) [7]?
A: 0

Q: And the fold change (FC) [8]?
A: 0.48

Q: And the inhibition [9]?
A: 0%

Q: And the fold change (FC) [10]?
A: 0.3

Q: Which fold change (FC) [11] does the source give for CNC(=O)c1ccccc1Oc1nc(Nc2cc(OC)c(OC)c(OC)c2)ncc1Br here?
A: 0.14
